Source: ChEMBL document CHEMBL3407476, “Design, synthesis and cytotoxic evaluation of 4-methylidenepyrazolidin-3-ones” (Eur J Med Chem, 2015)

How the values were obtained:
[1] = Cytotoxicity against human HL60 cells assessed as growth inhibition after 48 hrs by MTT assay; type: functional, cell-based; conditions: HL-60, 48 h
Method in brief: (§1)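 Leukemia cells in RPMI 1640 and MCF-7 in DMEM, both with 10% heat-inactivated FBS. HUVECs were grown per the supplier's protocol at passages 3–8. Cultures were kept at 37 °C in humidified 5% CO₂ and seeded at 8 × 10³ cells/well. After 24 h, compounds from fresh DMSO stocks were added over 10^-7 to 10^-3 M. Absorbance was read at 560 nm against untreated cells. IC50 came from concentration–response curves, as mean ± SD of at least three experiments.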

[2] = Cytotoxicity against human NALM6 cells assessed as growth inhibition after 48 hrs by MTT assay; type: functional, cell-based; conditions: NALM-6, 48 h; method in brief: as §1
MCF7 = assay: Cytotoxicity against human MCF7 cells assessed as growth inhibition after 48 hrs by MTT assay; type: functional, cell-based; conditions: MCF7, 48 h; method in brief: as §1
HUVEC = assay: Cytotoxicity against HUVEC assessed as growth inhibition after 48 hrs by MTT assay; type: cell-based; conditions: Homo sapiens; method in brief: as §1
[3] = Therapeutic index, ratio of IC50 for HUVEC to IC50 for human NALM6 cells; type: cell-based, NALM-6; conditions: HUVEC and NALM6 cells, read-out: Ratio IC50
[4] = Therapeutic index, ratio of IC50 for HUVEC to IC50 for human HL60 cells; type: cell-based, HL-60; conditions: HUVEC and HL60 cells, read-out: Ratio IC50

Row | SMILES | IC50 [1] [µM] | IC50 [2] [µM] | IC50 (MCF7) [µM] | IC50 (HUVEC) [µM] | selectivity ratio [3] | selectivity ratio [4]
1 | C=C1CN(C)N(c2ccccc2)C1=O | 45.7 | 56 | 56 | – | – | –
2 | C=C1CN(C)N(c2ccc(C)cc2)C1=O | 65.7 | 90.1 | 59.1 | – | – | –
3 | C=C1CN(C)N(c2ccc(Cl)cc2)C1=O | 38.1 | 51.9 | 45.2 | – | – | –
4 | C=C1CN(C)N(c2ccc(Br)cc2)C1=O | 51.8 | 62 | 43.8 | – | – | –
5 | C=C1C(=O)N(c2ccccc2)N(C)C1C (stereo not given) | 531 | 412 | 153 | – | – | –
6 | C=C1C(=O)N(c2ccccc2)N(C)C1CC (stereo not given) | 750 | 576 | 185 | – | – | –
7 | C=C1C(=O)N(c2ccccc2)N(C)C1CCCC (stereo not given) | 460 | 432 | 235 | – | – | –
8 | C=C1C(=O)N(c2ccccc2)N(C)C1CCCCCCCCC (stereo not given) | 49.9 | 57.5 | 91.1 | – | – | –
9 | C=C1C(=O)N(c2ccccc2)N(C)C1c1ccccc1 (stereo not given) | 40.9 | 24.4 | 84.4 | – | – | –
10 | C=C1C(=O)N(c2ccccc2)N(C)C1c1ccc(OC)cc1 (stereo not given) | 37.3 | 49.3 | 75 | – | – | –
11 | C=C1C(=O)N(c2ccccc2)N(c2ccccc2)C1C (stereo not given) | 5.85 | 6.98 | 12.5 | 29.9 | 4 | 5
12 | C=C1C(=O)N(c2ccccc2)N(c2ccccc2)C1CC (stereo not given) | 8.89 | 14.9 | 20 | 23.9 | – | –
13 | C=C1C(=O)N(c2ccccc2)N(c2ccccc2)C1CCCC (stereo not given) | 8.92 | 29.1 | 25.2 | 27 | – | –
14 | C=CC1C(=C)C(=O)N(c2ccccc2)N1c1ccccc1 (stereo not given) | 1.32 | 0.74 | 5.1 | 2.73 | 4 | –
15 | C=C1C(=O)N(c2ccccc2)N(c2ccccc2)C1c1ccccc1 (stereo not given) | 1.61 | 3.82 | 4.5 | 4.46 | – | –
16 | C=C1C(=O)NC(C)C1c1ccc(Br)cc1 (stereo not given) | 515 | 439 | – | – | – | –
